The values below come from ChEMBL document CHEMBL1125789, “Synthesis and selective class III antiarrhythmic activity of novel N-heteroaralkyl-substituted 1-(aryloxy)-2-propanolamine and related propylamine derivatives” (J Med Chem, 1991).

Assay [1] deals with Canis familiaris. Nature of the assay: Heart beat by the compound in open chest anesthetized dog, after iv administration at a dose of 0.25 mg/kg. Format: functional, Canis lupus familiaris. In outline: (§1)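 Hemodynamics (heart rate, mean arterial pressure) recorded in pentobarbital-anesthetized (30 mg/kg iv, 5 mg/kg per h maintenance) open-chest mongrel dogs during the refractoriness study at BCL 300 ms. Readings were taken before and after iv or intraduodenal compound and expressed as change from control.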

The species named for assay [2] is Canis familiaris. As to the kind of experiment: Repolarization to reach -60mV, in canine Purkinje Fibers at a concentration of 0.10 uM at 300 ms (simulating tachycardia). Format: functional, Canis lupus familiaris, Purkinje fiber. Put shortly: (§2)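 Isolated canine Purkinje fiber bundles were driven by square-wave pulses 2.0 ms long at 2× threshold and equilibrated ≥1 h to steady state. Each concentration was superfused 45–60 min before recording, and action potentials were sampled at 4–6 sites per fiber in control and after drug, giving Vmax and APD to −60 mV.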

Assay [3] relates to Canis familiaris. Nature of the assay: Ventricular conduction time by the compound in open chest anesthetized dog, after iv administration at a dose of 0.25 mg/kg. The assay is classed as functional, Canis lupus familiaris, Heart. Put shortly: (§3)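 Mongrel dogs were anesthetized with sodium pentobarbital (30 mg/kg iv, then 5 mg/kg per h), the chest opened, and the heart paced at BCL 300 ms. Compound was given iv or intraduodenally. Ventricular conduction time was taken as the interval between electrograms at the proximal and distal sites of the recording electrode array. 2-5 dogs per dose.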

For assay [4], the species on record is Canis familiaris. Nature of the assay: repolarization to reach -60mV, in canine Purkinje Fibers at a concentration of 0.03 uM at 1000 ms (simulating normal heart rate). Format: functional, Canis lupus familiaris, Purkinje fiber. Put shortly: (§4)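 Purkinje fiber bundles were stimulated with square-wave current pulses of 2.0 ms at twice threshold and equilibrated for at least 1 h, or until action potential parameters were steady. Each concentration was superfused for 45-60 min to reach steady state. Action potentials were recorded at four to six sites per fiber, under control and after drug.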

Assay [5] relates to Canis familiaris. Nature of the assay: Ventricular effective refractory period by the compound in open chest anesthetized dog, after iv administration at a dose of 0.50 mg/kg. The conditions noted are these: dose 0.5 mg/kg. Format: functional, Canis lupus familiaris, Heart.
Assay [6] concerns Canis familiaris. Nature of the assay: Mean arterial pressure by the compound in open chest anesthetized dog, after iv administration at a dose of 0.25 mg/kg. Format: functional, Canis lupus familiaris, Artery. In outline: as §1
Assay [7] deals with Canis familiaris. Nature of the assay: Atrial effective refractory period by the compound in open chest anesthetized dog, after iv administration at a dose of 0.25 mg/kg. Format: functional, Canis lupus familiaris, Cardiac atrium. In outline:
(§5)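 Open-chest mongrel dogs under sodium pentobarbital anesthesia (30 mg/kg iv plus 5 mg/kg per h), paced at basic cycle length 300 ms. Atrial effective refractory period was determined by electrical stimulation before and after iv or intraduodenal compound and reported as change from control.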

For assay [8], the species on record is Canis familiaris. As to the kind of experiment: repolarization to reach -60mV, in canine Purkinje Fibers at a concentration of 0.01 uM at 1000 ms (simulating normal heart rate). The assay is classed as functional, Canis lupus familiaris, Purkinje fiber. In outline:
as §4

The subject of assay [9] is Canis familiaris. As to the kind of experiment: Mean arterial pressure by the compound in open chest anesthetized dog, after iv administration at a dose of 0.50 mg/kg. Format: functional, Canis lupus familiaris, Artery. The conditions noted are these: dose 0.5 mg/kg. Put shortly:
as §1

Assay [10] deals with Canis familiaris. Nature of the assay: Mean arterial pressure by the compound in open chest anesthetized dog, after iv administration at a dose of 0.05 mg/kg. The assay is classed as functional, Canis lupus familiaris, Artery. Put shortly: as §1
Assay [11] deals with Canis familiaris. Nature of the assay: Heart beat by the compound in open chest anesthetized dog, after iv administration at a dose of 0.50 mg/kg. Format: functional, Canis lupus familiaris. The conditions noted are these: dose 0.5 mg/kg. In outline: as §1
Assay [12] relates to Canis familiaris. Nature of the assay: Atrial conduction time by the compound in open chest anesthetized dog, after iv administration at a dose of 0.50 mg/kg. The assay is classed as functional, Canis lupus familiaris, Cardiac atrium. As to conditions: dose 0.5 mg/kg. Put shortly:
(§6)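 Mongrel dogs anesthetized with sodium pentobarbital (30 mg/kg iv, then 5 mg/kg per h), chest opened, paced at BCL 300 ms. Atrial conduction time was taken as the interval between electrograms recorded at the proximal and distal sites of the atrial recording electrode array, before and after iv or intraduodenal dosing. Values are changes from control.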

For assay [13], the system named is Canis familiaris. Nature of the assay: Ventricular effective refractory period by the compound in open chest anesthetized dog, after iv administration at a dose of 0.25 mg/kg. Format: functional, Canis lupus familiaris, Heart.
Assay [14] has as its system Canis familiaris. As to the kind of experiment: Heart beat by the compound in open chest anesthetized dog, after iv administration at a dose of 0.05 mg/kg. The assay is classed as functional, Canis lupus familiaris. Put shortly: as §1
For assay [15], the system named is Canis familiaris. Nature of the assay: Atrial effective refractory period by the compound in open chest anesthetized dog, after iv administration at a dose of 0.05 mg/kg. The assay is classed as functional, Canis lupus familiaris, Cardiac atrium. Put shortly: as §5
The subject of assay [16] is Canis familiaris. As to the kind of experiment: Ventricular conduction time by the compound in open chest anesthetized dog, after iv administration at a dose of 0.05 mg/kg. The assay is classed as functional, Canis lupus familiaris, Heart. In outline:
as §3

Assay [17] deals with Canis familiaris. As to the kind of experiment: Atrial effective refractory period by the compound in open chest anesthetized dog, after iv administration at a dose of 0.50 mg/kg. Format: functional, Canis lupus familiaris, Cardiac atrium. The conditions noted are these: dose 0.5 mg/kg. Put shortly:
as §5

Assay [18] is filed under the species Canis familiaris. As to the kind of experiment: repolarization to reach -60mV, in canine Purkinje Fibers at a concentration of 0.10 uM at 1000 ms (simulating normal heart rate). The assay is classed as functional, Canis lupus familiaris, Purkinje fiber. In outline:
as §4

For assay [19], the species on record is Canis familiaris. Nature of the assay: Repolarization to reach -60mV, in canine Purkinje Fibers at a concentration of 0.01 uM at 300 ms (simulating tachycardia). Format: functional, Canis lupus familiaris, Purkinje fiber. Put shortly: as §2
Assay [20] deals with Canis familiaris. As to the kind of experiment: Atrial conduction time by the compound in open chest anesthetized dog, after iv administration at a dose of 0.05 mg/kg. The assay is classed as functional, Canis lupus familiaris, Cardiac atrium. In outline: as §6
Assay [21] deals with Canis familiaris. Nature of the assay: Ventricular conduction time by the compound in open chest anesthetized dog, after iv administration at a dose of 0.50 mg/kg. Format: functional, Canis lupus familiaris, Heart. As to conditions: dose 0.5 mg/kg. Put shortly: as §3
The test system of assay [22] is Canis familiaris. Nature of the assay: Ventricular effective refractory period by the compound in open chest anesthetized dog, after iv administration at a dose of 0.05 mg/kg. The assay is classed as functional, Canis lupus familiaris, Heart.
Assay [23] has as its system Canis familiaris. Nature of the assay: Atrial conduction time by the compound in open chest anesthetized dog, after iv administration at a dose of 0.25 mg/kg. Format: functional, Canis lupus familiaris, Cardiac atrium. In outline:
as §6

For assay [24], the species on record is Canis familiaris. Nature of the assay: Maximum rate of rise of the upstroke of transmembrane potential, in canine Purkinje Fibers at a concentration of 0.01 uM at 300 ms (simulating tachycardia). The assay is classed as functional. The conditions noted are these: Canis lupus familiaris, Purkinje fiber. Put shortly:
as §2

The species entered for assay [25] is Canis familiaris. Nature of the assay: Maximum rate of rise of the upstroke of transmembrane potential, in canine Purkinje Fibers at a concentration of 0.03 uM at 300 ms (simulating tachycardia). The assay is classed as functional. As to conditions: Canis lupus familiaris, Purkinje fiber. Put shortly: as §2
For assay [26], the species on record is Canis familiaris. As to the kind of experiment: Maximum rate of rise of the upstroke of transmembrane potential, in canine Purkinje Fibers at a concentration of 0.03 uM at 1000 ms (simulating normal heart rate). The conditions noted are these: Canis lupus familiaris, Purkinje fiber. The assay is classed as functional. In outline:
as §2

Assay [27] is filed under the species Canis familiaris. Nature of the assay: Repolarization to reach -60mV, in canine Purkinje Fibers at a concentration of 0.03 uM at 300 ms (simulating tachycardia). The assay is classed as functional, Canis lupus familiaris, Purkinje fiber. In outline:
as §2

For assay [28], the species on record is Canis familiaris. Nature of the assay: Maximum rate of rise of the upstroke of transmembrane potential, in canine Purkinje Fibers at a concentration of 0.10 uM at 1000 ms (simulating normal heart rate). Format: functional. The conditions noted are these: Canis lupus familiaris, Purkinje fiber. Put shortly:
as §2

Assay [29] is filed under the species Canis familiaris. Nature of the assay: Maximum rate of rise of the upstroke of transmembrane potential, in canine Purkinje Fibers at a concentration of 0.10 uM at 300 ms (simulating tachycardia). The conditions noted are these: Canis lupus familiaris, Purkinje fiber. Format: functional. Put shortly:
as §2

The species named for assay [30] is Canis familiaris. Nature of the assay: Maximum rate of rise of the upstroke of transmembrane potential, in canine Purkinje Fibers at a concentration of 0.01 uM at 1000 ms (simulating normal heart rate). The assay is classed as functional. As to conditions: Canis lupus familiaris, Purkinje fiber. Put shortly: as §2

In the case of `Cc1cccc(CCN2CCC(C(=O)c3ccc(NS(C)(=O)=O)cc3)CC2)n1`, the HR in the assay with Canis familiaris [1] was -25; in the assay with Canis familiaris [11], -29; in the assay with Canis familiaris [14], -10. The APD in the assay filed under Canis familiaris [2] was 24%; in the assay listed under Canis familiaris [4], 53%; in the assay filed under Canis familiaris [8] it was 27%; in the assay listed under Canis familiaris [18] it was 54%; in the assay listed under Canis familiaris [19] it was 11%. The VCT in the assay with Canis familiaris [3] is -2; in the assay with Canis familiaris [16], -3; with Canis familiaris [21], -3. The VERP with Canis familiaris [5] was found to be 24; with Canis familiaris [13], 23; in the assay on Canis familiaris [22], 18. The MBP in the assay on Canis familiaris [6] is on record as -11; in the assay with Canis familiaris [9], -15; in the assay on Canis familiaris [10] it was 2. Further, the AERP is recorded as 38 in the assay with Canis familiaris [7], 28 in the assay on Canis familiaris [15] and 44 with Canis familiaris [17]. Moreover, the ACT with Canis familiaris [12], in the assay with Canis familiaris [20] and with Canis familiaris [23] was 1 each time.

Turning to `CN(CCCOc1ccc(NS(C)(=O)=O)cc1)Cc1ccc2cc(NS(C)(=O)=O)ccc2n1`, the HR in the assay with Canis familiaris [1] was -26; with Canis familiaris [14], -16. In addition, the Vmax in the assay listed under Canis familiaris [24] was -1; in the assay listed under Canis familiaris [25], -9; in the assay filed under Canis familiaris [26] it was -8; in the assay filed under Canis familiaris [28], -12; in the assay listed under Canis familiaris [29], -14; in the assay listed under Canis familiaris [30], -1. For the same compound, the APD was 22% in the assay listed under Canis familiaris [2]; 56% in the assay filed under Canis familiaris [4]; 17% in the assay filed under Canis familiaris [27]; 36% in the assay filed under Canis familiaris [8]; 73% in the assay listed under Canis familiaris [18]; 15% in the assay filed under Canis familiaris [19]. Moreover, the VCT is given as -3 in the assay with Canis familiaris [3] and -1 with Canis familiaris [16]. Besides, the MBP with Canis familiaris [6] and in the assay on Canis familiaris [10] was 4 throughout. The AERP in the assay on Canis familiaris [7] stood at 70; in the assay with Canis familiaris [15], 53. The VERP in the assay with Canis familiaris [13] is listed as 36; with Canis familiaris [22] it was 26. Further, the figures for the ACT in the assay with Canis familiaris [20] and in the assay with Canis familiaris [23] were -5 and -4, respectively.
